ChEMBL document CHEMBL3734708, “Synthesis, cytotoxicity and antiviral evaluation of new series of imidazo[4,5-g]quinoline and pyrido[2,3-g]quinoxalinone derivatives” (Eur J Med Chem, 2015)

Tested on: Human immunodeficiency virus 1
Test: Antiviral activity against HIV-1 3B infected in human MT4 cells assessed as protection against virus-induced cytopathic effect after 4 days by MTT assay
Assay type: functional, organism-based
Conditions: Human immunodeficiency virus 1, 3B, MT4, 96 h
How it was run: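 MT-4 cells (1 × 10^4/well in RPMI) with or without serial compound dilutions, infected with HIV-1 at 100 CCID50 (m.o.i. 0.01). After 4 days at 37 °C, protection from cytopathogenicity read by MTT. EC50 by linear regression versus untreated controls; mean of three independent determinations.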

Q: Which EC50 does the source give for CC(C)c1nc2c(Cl)c3ncccc3cc2[nH]c1=O here?
A: > 100 µM

Q: With O=c1[nH]c2cc3cccnc3c(Cl)c2nc1-c1ccccc1 as the molecule, how does the EC50 read?
A: > 61 µM

Q: Which EC50 does the source give for O=c1[nH]c2cc3cccnc3c(Cl)c2nc1Cc1ccccc1 here?
A: > 15 µM

Tested on: Human alphaherpesvirus 1
Test: Antiviral activity against HSV-1 KOS ATCC VR- 1493 infected in african green monkey Vero-76 cells after 3 days by plaque reduction assay
Assay type: functional, organism-based
Conditions: Human alphaherpesvirus 1, KOS ATCC VR1493, Vero 76, 72 h

Q: With CC(C)c1nc2c(Cl)c3ncccc3cc2[nH]c1=O as the molecule, how does the EC50 read?
A: > 100 µM

Q: For O=c1[nH]c2cc3cccnc3c(Cl)c2nc1-c1ccccc1, which EC50 is on record?
A: > 100 µM

Q: Which EC50 does the source give for O=c1[nH]c2cc3cccnc3c(Cl)c2nc1Cc1ccccc1 here?
A: > 88 µM

Tested on: not listed separately
Test: Selectivity index, ratio of CC50 for human GS4.1 cells to EC50 for Hepatitis C virus genotype 1b replicon infected in human GS4.1 cells
Assay type: toxicity, cell-based
Conditions: read-out: Ratio CC50/EC50
How it was run: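 Replicon GS4.1 cells 7.5 × 10^3/well with twofold dilutions (top 75 µM), 72 h at 37 °C. Replication measured by NS4A ELISA (anti-NS4A A-236, peroxidase conjugate, phenylenediamine, A492), with EC50 by four-parameter sigmoidal fit. CC50 from CellTiter 96 AQueous One in the same cells. Index taken as CC50/EC50.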

Q: With O=c1[nH]c2cc3cccnc3c(Cl)c2nc1-c1ccccc1 as the molecule, how does the selectivity ratio read?
A: 1

Q: With O=c1[nH]c2cc3cccnc3c(Cl)c2nc1Cc1ccccc1 as the molecule, how does the selectivity ratio read?
A: 1

Tested on: not listed separately
Test: Cytotoxicity against MDBK cells assessed as reduction in cell viability after 72 hrs by MTT assay
Assay type: cell-based, Bos taurus
Conditions: cattle
How it was run: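 MDBK cells seeded at 6 × 10^5 cells/mL in MEM-E with L-glutamine, 1 mM sodium pyruvate, kanamycin and 10% horse serum. Mock-infected cultures held with serial compound dilutions at 37 °C, 5% CO2. MTT viability read after 72 h. 50% cytotoxic concentration from linear regression as % of untreated controls. Three independent determinations.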

Q: With CC(C)c1nc2c(Cl)c3ncccc3cc2[nH]c1=O as the molecule, how does the CC50 at 72 h read?
A: > 100 µM

Q: With O=c1[nH]c2cc3cccnc3c(Cl)c2nc1-c1ccccc1 as the molecule, how does the CC50 at 72 h read?
A: > 100 µM

Q: For O=c1[nH]c2cc3cccnc3c(Cl)c2nc1Cc1ccccc1, which CC50 at 72 h is on record?
A: > 100 µM

Tested on: Bovine viral diarrhea virus 1
Test: Antiviral activity against BVDV NADL ATCC VR-534 infected in MDBK cells assessed as protection against virus-induced cytopathic effect after 3 or 4 days by MTT assay
Assay type: functional, organism-based
Conditions: Bovine viral diarrhea virus isolates and strains, NADL ATCC VR-534, MDBK
How it was run: (§1)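 BHK-21 (YFV, Reo-1) or MDBK (BVDV) cells seeded at 5 × 10^4 or 3 × 10^4 cells/well and grown overnight to confluence. Monolayers infected at m.o.i. 0.01 in maintenance medium (MEM-Earle, 0.5% inactivated FBS). Serial compound dilutions added 2 h after infection; 37 °C for 3-4 days. Viability read by MTT. EC50 by linear regression versus untreated controls; mean of three determinations.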

Q: Which EC50 does the source give for CC(C)c1nc2c(Cl)c3ncccc3cc2[nH]c1=O here?
A: > 100 µM

Q: With O=c1[nH]c2cc3cccnc3c(Cl)c2nc1-c1ccccc1 as the molecule, how does the EC50 read?
A: 5 µM

Q: Which EC50 does the source give for O=c1[nH]c2cc3cccnc3c(Cl)c2nc1Cc1ccccc1 here?
A: 2.6 µM

Tested on: Yellow fever virus
Test: Antiviral activity against YFV 17-D vaccine (Stamaril Pasteur J07B01) infected in BHK21 cells assessed as protection against virus-induced cytopathic effect after 3 or 4 days by MTT assay
Assay type: functional, organism-based
Conditions: BHK-21
How it was run: as §1

Q: With CC(C)c1nc2c(Cl)c3ncccc3cc2[nH]c1=O as the molecule, how does the EC50 read?
A: > 100 µM

Q: With O=c1[nH]c2cc3cccnc3c(Cl)c2nc1-c1ccccc1 as the molecule, how does the EC50 read?
A: > 100 µM

Q: For O=c1[nH]c2cc3cccnc3c(Cl)c2nc1Cc1ccccc1, which EC50 is on record?
A: > 100 µM

Tested on: Human poliovirus 1 strain Sabin
Test: Antiviral activity against Human poliovirus 1 strain Sabin 1 virus infected in african green monkey Vero-76 cells after 2 days by plaque reduction assay
Assay type: functional, organism-based
Conditions: Enterovirus C, 1, Vero 76, 48 h

Q: With CC(C)c1nc2c(Cl)c3ncccc3cc2[nH]c1=O as the molecule, how does the EC50 read?
A: > 100 µM

Q: With O=c1[nH]c2cc3cccnc3c(Cl)c2nc1-c1ccccc1 as the molecule, how does the EC50 read?
A: > 100 µM

Q: Which EC50 does the source give for O=c1[nH]c2cc3cccnc3c(Cl)c2nc1Cc1ccccc1 here?
A: > 88 µM

Tested on: Mammalian orthoreovirus 1
Test: Antiviral activity against Reovirus 1 ATCC VR- 214 infected in BHK21 cells assessed as protection against virus-induced cytopathic effect after 3 or 4 days by MTT assay
Assay type: functional, cell-based
Conditions: Mammalian orthoreovirus 1, ATCC VR- 214, BHK-21
How it was run: as §1

Q: For CC(C)c1nc2c(Cl)c3ncccc3cc2[nH]c1=O, which EC50 is on record?
A: > 100 µM

Q: For O=c1[nH]c2cc3cccnc3c(Cl)c2nc1-c1ccccc1, which EC50 is on record?
A: > 100 µM

Q: For O=c1[nH]c2cc3cccnc3c(Cl)c2nc1Cc1ccccc1, which EC50 is on record?
A: > 100 µM

Tested on: Coxsackievirus B5
Test: Antiviral activity against CVB-5 virus Faulkner ATCC VR-185 infected in african green monkey Vero-76 cells after 3 days by plaque reduction assay
Assay type: functional, organism-based
Conditions: Enterovirus B, Faulkner ATCC VR-185, Vero 76, 72 h

Q: With CC(C)c1nc2c(Cl)c3ncccc3cc2[nH]c1=O as the molecule, how does the EC50 read?
A: > 100 µM

Q: Which EC50 does the source give for O=c1[nH]c2cc3cccnc3c(Cl)c2nc1-c1ccccc1 here?
A: > 100 µM

Q: With O=c1[nH]c2cc3cccnc3c(Cl)c2nc1Cc1ccccc1 as the molecule, how does the EC50 read?
A: > 88 µM

Tested on: not listed separately
Test: Cytotoxicity against human MT4 cells assessed as reduction in cell proliferation after 96 hrs by MTT assay
Assay type: cell-based
Conditions: not given
How it was run: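 MT-4 cells in exponential growth seeded at 1 × 10^5 cells/mL in RPMI-1640 with 10% FBS and penicillin/streptomycin. Cultured with serial compound dilutions at 37 °C, 5% CO2. MTT viability after 96 h. CC50 by linear regression against untreated controls. Mean of three independent determinations.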

Q: With CC(C)c1nc2c(Cl)c3ncccc3cc2[nH]c1=O as the molecule, how does the CC50 at 96 h read?
A: > 100 µM

Q: For O=c1[nH]c2cc3cccnc3c(Cl)c2nc1-c1ccccc1, which CC50 at 96 h is on record?
A: 61 µM

Tested on: Vaccinia virus
Test: Antiviral activity against VV Elstree ATCC VR-1549 infected in african green monkey Vero-76 cells after 3 days by plaque reduction assay
Assay type: functional, organism-based
Conditions: Orthopoxvirus vaccinia, Elstree ATCC VR-1549, Vero 76, 72 h

Q: With CC(C)c1nc2c(Cl)c3ncccc3cc2[nH]c1=O as the molecule, how does the EC50 read?
A: > 100 µM

Q: With O=c1[nH]c2cc3cccnc3c(Cl)c2nc1-c1ccccc1 as the molecule, how does the EC50 read?
A: > 100 µM

Q: For O=c1[nH]c2cc3cccnc3c(Cl)c2nc1Cc1ccccc1, which EC50 is on record?
A: > 88 µM

Tested on: Respiratory syncytial virus
Test: Antiviral activity against RSVA2 ATCC VR-1540 infected in african green monkey Vero-76 cells after 5 days by plaque reduction assay
Assay type: functional, organism-based
Conditions: human respiratory syncytial virus, A2 ATCC VR-1540, Vero 76, 120 h

Q: Which EC50 does the source give for CC(C)c1nc2c(Cl)c3ncccc3cc2[nH]c1=O here?
A: > 100 µM

Q: Which EC50 does the source give for O=c1[nH]c2cc3cccnc3c(Cl)c2nc1-c1ccccc1 here?
A: > 100 µM

Q: With O=c1[nH]c2cc3cccnc3c(Cl)c2nc1Cc1ccccc1 as the molecule, how does the EC50 read?
A: > 88 µM

Tested on: not listed separately
Test: Cytotoxicity against african green monkey Vero 76 cells assessed as reduction in cell viability after 48 to 96 hrs by MTT assay
Assay type: cell-based
Conditions: chlorocebus sabaeus
How it was run: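 Vero-76 cells plated at 4 × 10^5 cells/mL in D-MEM with L-glutamine, kanamycin and 10% FBS. Incubated with serial dilutions of test compounds at 37 °C, 5% CO2 for 48-96 h. Viability by MTT. CC50 by linear regression relative to untreated cells. Mean of three independent runs.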

Q: With CC(C)c1nc2c(Cl)c3ncccc3cc2[nH]c1=O as the molecule, how does the CC50 read?
A: > 100 µM

Q: With O=c1[nH]c2cc3cccnc3c(Cl)c2nc1-c1ccccc1 as the molecule, how does the CC50 read?
A: > 100 µM

Q: For O=c1[nH]c2cc3cccnc3c(Cl)c2nc1Cc1ccccc1, which CC50 is on record?
A: 88 µM

Tested on: Vesicular stomatitis virus
Test: Antiviral activity against VSV Indiana ATCC VR-158 infected in african green monkey Vero-76 cells after 2 days by plaque reduction assay
Assay type: functional, organism-based
Conditions: Indiana ATCC VR-158, Vero 76, 48 h

Q: Which EC50 does the source give for CC(C)c1nc2c(Cl)c3ncccc3cc2[nH]c1=O here?
A: > 100 µM

Q: For O=c1[nH]c2cc3cccnc3c(Cl)c2nc1-c1ccccc1, which EC50 is on record?
A: > 100 µM

Q: For O=c1[nH]c2cc3cccnc3c(Cl)c2nc1Cc1ccccc1, which EC50 is on record?
A: > 88 µM

Tested on: not listed separately
Test: Cytotoxicity against BHK21 cells assessed as reduction in cell viability after 72 hrs by MTT assay
Assay type: cell-based, Mesocricetus auratus, BHK-21
Conditions: hamster
How it was run: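 BHK cells seeded at 1 × 10^6 cells/mL in MEM-E with L-glutamine, 1 mM sodium pyruvate, kanamycin and 10% FBS. Mock-infected cells exposed to serial dilutions of compound at 37 °C, 5% CO2, run in parallel with the antiviral assays. Viability by MTT at 72 h. CC50 by linear regression vs untreated controls. Mean of three independent determinations.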

Q: With CC(C)c1nc2c(Cl)c3ncccc3cc2[nH]c1=O as the molecule, how does the CC50 at 72 h read?
A: > 100 µM

Q: Which CC50 at 72 h does the source give for O=c1[nH]c2cc3cccnc3c(Cl)c2nc1-c1ccccc1 here?
A: > 100 µM

Q: With O=c1[nH]c2cc3cccnc3c(Cl)c2nc1Cc1ccccc1 as the molecule, how does the CC50 at 72 h read?
A: > 100 µM

Tested on: not listed separately
Test: Selectivity index, ratio of CC50 for MDBK cells to EC50 for BVDV infected in MDBK cells
Conditions: not given

Q: With O=c1[nH]c2cc3cccnc3c(Cl)c2nc1-c1ccccc1 as the molecule, how does the “Ratio CC50/EC50” value read?
A: >20

Q: Which “Ratio CC50/EC50” value does the source give for O=c1[nH]c2cc3cccnc3c(Cl)c2nc1Cc1ccccc1 here?
A: >34

Tested on: Hepatitis C virus
Test: Antiviral activity against Hepatitis C virus genotype 1b replicon infected in human GS4.1 cells assessed as protection against virus-induced cytopathic effect after […] by ELISA
Assay type: functional, organism-based, Hepacivirus hominis
Conditions: not given
How it was run: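 Huh-7 cells carrying the genotype 1b replicon (GS4.1) seeded at 7.5 × 10^3 cells/well in twofold serial compound dilutions (top 75 µM). Replicon-free Huh-7 served as negative control. 72 h at 37 °C. Fixed in acetone-methanol; NS4A ELISA with mouse monoclonal A-236, peroxidase anti-mouse IgG and phenylenediamine; absorbance at 492 nm. EC50 by four-parameter sigmoidal regression of % inhibition.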

Q: Which EC50 does the source give for O=c1[nH]c2cc3cccnc3c(Cl)c2nc1-c1ccccc1 here?
A: > 11 µM

Q: For O=c1[nH]c2cc3cccnc3c(Cl)c2nc1Cc1ccccc1, which EC50 is on record?
A: > 65 µM
